Molecules are shown by their SMILES.

We go through two compounds from PubChem BioAssay AID695 (The Scripps Research Institute Molecular Screening Center, 2007).

The target of this assay is Steroidogenic factor 1 (Homo sapiens) (UniProt Q13285). The experiment in a line: SF-1 driven luciferase reporter response, dose response, counter-screen for RORA activator project, CHO-K1 cells (AID 695). As to conditions: CHO-K1 SF1 luciferase transactivation, luminescence. An outline of the steps: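 Material – transiently transfected CHO-K1, Gal4-DBD/human SF-1 LBD fusion, 5xGal4-luciferase reporter · Signal – luciferase luminescence with SteadyLite reagent · Replication – triplicate wells per concentration · Times – 20 h compound treatment, 37 °C · Measure – EC50 by four-parameter fit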
In general terms: In a reporter assay the amount or activity of a reporter protein is the signal.

What is called EC50 is the concentration needed to bring the measured effect to its halfway point. Regarding `O=C1COc2ccc(OCc3ccc(F)cc3)cc21`, the EC50 was 1710 nM.
In the case of `C=CCOc1ccc(/C=C/C(C)=N\O)cc1` it was 1020 nM.
